ChEMBL document CHEMBL4265975, “Synthesis, biological evaluation and molecular modeling of a novel series of fused 1,2,3-triazoles as potential anti-coronavirus agents” (Bioorg Med Chem Lett, 2018)

Columns and labels:
[1] = Cytotoxicity against HEL cells assessed as alteration in cell morphology after 3 days by microscopic method; type: cell-based; conditions: human
Summary of the method: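 HEL cells were seeded at 5 x 10^3 cells/well and exposed to graded compound concentrations, up to 100 μM, in parallel with the antiviral assay. Cell morphology was examined by light microscopy. MCC is the minimum concentration causing a microscopically detectable alteration of normal cell morphology.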

Vaccinia virus = assay: Antiviral activity against Vaccinia virus infected in human HEL cells assessed as inhibition of virus-induced cytopathic effect after 3 days by microscopic method; type: functional, organism-based; conditions: Orthopoxvirus vaccinia, 72 h
Human alphaherpesvirus 1 [2] = assay: Antiviral activity against Herpes simplex virus 1 KOS infected in human HEL cells assessed as inhibition of virus-induced cytopathic effect after 3 days by microscopic method; type: functional, organism-based; conditions: Human alphaherpesvirus 1, KOS, 72 h
[3] = Selectivity index, ratio of MCC for HEL cells to EC50 for Human coronavirus 229E infected in HEL cells; type: toxicity, cell-based; conditions: read-out: Selectivity Index
Summary of the method: (§1)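 SI is MCC divided by EC50. […] MCC was measured in parallel on HEL cells seeded at 5 x 10^3 cells/well, as the lowest concentration causing microscopically visible alteration of cell morphology. The top concentration tested was 100 µM.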

Human coronavirus 229E = assay: Antiviral activity against Human coronavirus 229E infected in HEL cells assessed as reduction in virus-induced pathogenicity after 3 days by microscopic method; type: functional, organism-based; conditions: 72 h
[4] = Selectivity index, ratio of MCC for HEL cells to EC50 for Herpes simplex virus 1 KOS infected in HEL cells; type: toxicity, cell-based; conditions: human, read-out: Selectivity Index; summary of the method: as §1
Human alphaherpesvirus 1 [5] = assay: Antiviral activity against acyclovir-resistant TK-defecient Herpes simplex virus 1 KOS infected in human HEL cells assessed as inhibition of virus-induced cytopathic effect after 3 days by microscopic method; type: functional, organism-based; conditions: Human alphaherpesvirus 1, KOS, 72 h
[6] = Selectivity index, ratio of MCC for HEL cells to EC50 for Vaccinia virus infected in HEL cells; type: toxicity, cell-based; conditions: human, read-out: Selectivity Index; summary of the method: as §1
[7] = Selectivity index, ratio of MCC for HEL cells to EC50 for Herpes simplex virus 2 strain G infected in HEL cells; type: toxicity, cell-based; conditions: human, read-out: Selectivity Index; summary of the method: as §1
Human adenovirus 2 = assay: Antiviral activity against Human adenovirus 2 infected in human HEL cells assessed as inhibition of virus-induced cytopathic effect after 3 days by microscopic method; type: functional, organism-based; conditions: Human mastadenovirus C, 72 h
Summary of the method: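 HEL cells were infected with adenovirus 2 for 2 h. Residual virus was then removed and the cells were incubated with medium containing graded compound concentrations for 3 days at 37°C. Virus-induced cytopathogenicity was scored microscopically.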

[8] = Selectivity index, ratio of MCC for HEL cells to EC50 for acyclovir-resistant TK-defecient Herpes simplex virus 1 KOS infected in HEL cells; type: toxicity, cell-based; conditions: human, read-out: Selectivity Index; summary of the method: as §1
[9] = Selectivity index, ratio of MCC for HEL cells to EC50 for Human adenovirus 2 infected in HEL cells; type: toxicity, cell-based; conditions: read-out: Selectivity Index; summary of the method: as §1
Human alphaherpesvirus 2 = assay: Antiviral activity against Human herpesvirus 2 strain G infected in human HEL cells assessed as inhibition of virus-induced cytopathic effect after 3 days by microscopic method; type: functional, organism-based; conditions: Human alphaherpesvirus 2, strain G, 72 h

| SMILES | MCC at 72 h [1] [µM] | EC50 (Vaccinia virus) [µM] | EC50 (Human alphaherpesvirus 1 [2]) [µM] | selectivity ratio [3] | EC50 (Human coronavirus 229E) [µM] | selectivity ratio [4] | EC50 (Human alphaherpesvirus 1 [5]) [µM] | selectivity ratio [6] | selectivity ratio [7] | EC50 (Human adenovirus 2) [µM] | selectivity ratio [8] | selectivity ratio [9] | EC50 (Human alphaherpesvirus 2) [µM] |
| --- | --- | --- | --- | --- | --- | --- | --- | --- | --- | --- | --- | --- | --- |
| COc1ccccc1CCn1nnc2c1CCN(c1ccccc1)C2 | ≥ 100 | > 100 | > 100 | > 8 | > 100 | > 8 | > 100 | > 8 | > 8 | > 100 | > 8 | > 8 | > 100 |
| CCCCCCn1nnc2c1CCN(c1ccccc1)C2 | > 100 | > 100 | > 100 | > 8 | > 100 | > 8 | > 100 | > 8 | > 8 | > 100 | > 8 | > 8 | > 100 |
| COc1cccc(CCn2nnc3c2CCN(c2ccc(C(F)(F)F)cc2)C3)c1 | > 100 | > 100 | > 100 | > 8 | > 100 | > 8 | > 100 | > 8 | > 8 | 16 | > 8 | > 8 | > 100 |
| Nc1nc2c(ncn2COCCO)c(=O)[nH]1 [ACYCLOVIR] | > 250 | > 250 |  |  |  |  |  |  |  |  |  |  |  |
| Nc1nc2c(ncn2COC(CO)CO)c(=O)[nH]1 [GANCICLOVIR] | > 100 | > 100 |  |  |  |  |  |  |  |  |  |  |  |
| CCOC(=O)C1(Cc2ccccc2)CN(c2ccccc2)Cc2nnn(Cc3cccc(F)c3)c21 (stereo not drawn) | ≥ 100 | > 100 | > 100 | > 8 | > 100 | > 8 | > 100 | > 8 | > 8 | > 100 | > 8 | > 8 | > 100 |
| CCOC(=O)C1(Cc2ccccc2)CN(c2ccccc2)Cc2nnn(CCc3ccccc3OC)c21 (stereo not drawn) | ≥ 100 | > 100 | > 100 | > 8 | > 100 | > 8 | > 100 | > 8 | > 8 | > 100 | > 8 | > 8 | > 100 |
| CCOC(=O)C1(Cc2ccccc2)CN(c2ccccc2)Cc2nnn(Cc3c(F)cccc3Cl)c21 (stereo not drawn) | > 100 | > 100 | > 100 | > 8 | > 100 | > 8 | > 100 | > 8 | > 8 | > 100 | > 8 | > 8 | > 100 |
| COc1ccc(CCn2nnc3c2CCN(c2ccc(C(F)(F)F)cc2)C3)cc1 | > 100 | > 100 | > 100 | > 8 | 8.9 | > 8 | > 100 | > 8 | > 8 | > 100 | > 8 | > 8 | > 100 |
| CCOC(=O)C1(Cc2ccccc2)CN(c2ccccc2)Cc2nnn(CCCCCO)c21 (stereo not drawn) | > 100 | > 100 | > 100 | > 8 | > 100 | > 8 | > 100 | > 8 | > 8 | > 100 | > 8 | > 8 | > 100 |
| Nc1ccn(C[C@@H](CO)OCP(=O)(O)O)c(=O)n1 [CIDOFOVIR] | > 250 | 85 | 4.5 |  |  |  | 2.8 |  |  | 22 |  |  | 3.4 |
| Fc1cccc(Cn2nnc3c2CCN(c2ccc(C(F)(F)F)cc2)C3)c1 | 100 | > 100 | > 100 | > 8 | 12 | > 8 | > 100 | > 8 | > 8 | > 100 | > 8 | > 8 | > 100 |
| CCOC(=O)C1(Cc2ccccc2)CN(c2ccccc2)Cc2nnn(Cc3ccccc3)c21 (stereo not drawn) | ≥ 20 | > 100 | > 100 | > 8 | > 100 | > 8 | > 100 | > 8 | > 8 | > 100 | > 8 | > 8 | > 100 |
| CCOC(=O)C1(Cc2ccc(F)cc2)CN(c2ccccc2)Cc2nnn(Cc3cccc(F)c3)c21 (stereo not drawn) | > 100 | > 100 | > 100 | > 8 | > 100 | > 8 | > 100 | > 8 | > 8 | > 100 | > 8 | > 8 | > 100 |
| CCOC(=O)C1(Cc2ccccc2)CN(c2ccccc2)Cc2nnn(Cc3ccc(OC)cc3)c21 (stereo not drawn) | > 100 | > 100 | > 100 | > 8 | > 100 | > 8 | > 100 | > 8 | > 8 | > 100 | > 8 | > 8 | > 100 |
| O=c1[nH]c(=O)n([C@H]2C[C@H](O)[C@@H](CO)O2)cc1/C=C/Br [BRIVUDINE] | > 250 | 3.8 |  |  |  |  |  |  |  |  |  |  |  |
| COc1ccc(CCn2nnc3c2CCN(c2ccccc2)C3)cc1 | > 100 | > 100 | > 100 | > 8 | > 100 | > 8 | > 100 | > 8 | > 8 | > 100 | > 8 | > 8 | > 100 |
| CCOC(=O)C1(Cc2ccccc2)CN(c2ccccc2)Cc2nnn(Cc3ccccc3Cl)c21 (stereo not drawn) | > 100 | > 100 | > 100 | > 8 | > 100 | > 8 | > 100 | > 8 | > 8 | > 100 | > 8 | > 8 | > 100 |
| CCOC(=O)C1(Cc2ccccc2)CN(c2ccccc2)Cc2nnn(CCc3ccc(OC)cc3)c21 (stereo not drawn) | ≥ 20 | > 100 | > 100 | > 8 | > 100 | > 8 | > 100 | > 8 | > 8 | > 100 | > 8 | > 8 | > 100 |
| Fc1ccc(N2CCc3c(nnn3CC(c3ccccc3)c3ccccc3)C2)cc1 | ≥ 100 | > 100 | > 100 | > 8 | > 100 | > 8 | > 100 | > 8 | > 8 | > 100 | > 8 | > 8 | > 100 |
| Nc1ccn([C@H]2CC[C@@H](CO)O2)c(=O)n1 [ZALCITABINE] | > 250 |  |  |  |  |  |  |  |  | 50 |  |  |  |
| CCOC(=O)C1(Cc2ccccc2)CN(c2ccccc2)Cc2nnn(Cc3ccc(Cl)c(Cl)c3)c21 (stereo not drawn) | > 100 | > 100 | > 100 | > 8 | > 100 | > 8 | > 100 | > 8 | > 8 | > 100 | > 8 | > 8 | > 100 |
| COc1ccccc1CCn1nnc2c1CCN(c1ccc(C(F)(F)F)cc1)C2 | > 100 | > 100 | > 100 | > 8 | > 100 | > 8 | > 100 | > 8 | > 8 | > 100 | > 8 | > 8 | > 100 |
